This is an account of results in article PMC7561591 (European Journal of Medicinal Chemistry, 2020).

As a reminder, the half-life is the time in which the quantity being followed falls by half.

Data set [1] in a line: Metabolic stability in human liver microsomes. The class given is in vitro ADME. In short, it runs like this:
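Test compound (10 μM) preincubated 5 min at 37 °C with HLM (1 mg/mL) in 0.1 M phosphate buffer pH 7.4, then started with 2 mM NADPH under shaking at 37 °C. Samples at 0, 10, 20, 40 and 60 min quenched in cold acetonitrile with labetalol internal standard and centrifuged. Unchanged substrate and metabolites tracked; t1/2 and CLint from kinetic analysis.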
(Microsomes from liver hold many membrane-bound enzymes, among them those of drug oxidation.)

For data set [2] the following is noted: reference compounds of the solubility assay; cited from earlier work.

As for `Cc1cc(-c2ccccc2)nc2nc(C(=O)Nc3ccccc3C(N)=O)nn12` [Compound 23], the intrinsic clearance in data set [1] (HLM, kinetic analysis in WebMetabase) is listed as 4.18 μL/min∗ mgprot. The half-life at 10 μM in data set [1] (human, liver microsomes, pH 7.4) came out at 2.77 h.

In the case of `C[C@H]1O[C@@H](O[C@H]2[C@@H](O)C[C@H](O[C@H]3[C@@H](O)C[C@H](O[C@H]4CC[C@@]5(C)[C@H](CC[C@@H]6[C@@H]5C[C@@H](O)[C@]5(C)[C@@H](C7=CC(=O)OC7)CC[C@]65O)C4)O[C@@H]3C)O[C@@H]2C)C[C@H](O)[C@@H]1O` [Digossin], in data set [2], the “equilibrium solubility of reference compounds” value is 84.0 µM.
